Experiments:
OVCAR-3 = experiment: Growth inhibition of human OVCAR3 cells assessed as cell growth at 10 uM after 48 hrs by sulforhodamine B assay; assay type: functional; conditions: OVCAR-3, 48 h, read-out: Activity
Outline: (§1)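 NCI 60-cell-line panel screen (nine cancer types). Compounds added at single concentration 10^-5 M, cultures incubated 48 h; growth inhibition percentages reported.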

RXF 393 = experiment: Growth inhibition of human RXF393 cells assessed as cell growth at 10 uM after 48 hrs by sulforhodamine B assay; assay type: functional; conditions: RXF 393, 48 h, read-out: Activity; outline: as §1
DU-145 = experiment: Growth inhibition of human DU145 cells assessed as cell growth at 10 uM after 48 hrs by sulforhodamine B assay; assay type: functional; conditions: DU-145, 48 h, read-out: Activity; outline: as §1
Malme-3M = experiment: Growth inhibition of human MALME-3M cells assessed as cell growth at 10 uM after 48 hrs by sulforhodamine B assay; assay type: functional; conditions: read-out: Activity; outline: as §1
CCRF-CEM = experiment: Growth inhibition of human CCRF-CEM cells assessed as cell growth at 10 uM after 48 hrs by sulforhodamine B assay; assay type: functional; conditions: read-out: Activity; outline: as §1
T47D = experiment: Growth inhibition of human T47D cells assessed as cell growth at 10 uM after 48 hrs by sulforhodamine B assay; assay type: functional; conditions: read-out: Activity
Outline: (§2)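 NCI 60-cell-line panel from nine tumour types (leukaemia, lung, colon, CNS, melanoma, ovarian, renal, prostate, breast). Each compound was added at one single concentration, and cultures were incubated for 48 h. Results are reported as percent growth inhibition.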

TK-10 = experiment: Growth inhibition of human TK10 cells assessed as cell growth at 10 uM after 48 hrs by sulforhodamine B assay; assay type: functional; conditions: TK-10, 48 h, read-out: Activity; outline: as §2
A549 = experiment: Growth inhibition of human A549/ATCC cells assessed as cell growth at 10 uM after 48 hrs by sulforhodamine B assay; assay type: functional; conditions: A549, 48 h, read-out: Activity; outline: as §1
MCF7 = experiment: Growth inhibition of human MCF7 cells assessed as cell growth at 10 uM after 48 hrs by sulforhodamine B assay; assay type: functional; conditions: MCF7, 48 h, read-out: Activity; outline: as §1
HL-60 = experiment: Cytotoxicity in human HL60 cells assessed as reduction in cell viability incubated for 48 hrs by MTT assay; assay type: functional, cell-based; conditions: HL-60, 48 h
Outline: (§3)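 HepG2 and HL60 (ATCC) grown in DMEM with 10% FBS, 2 mM L-glutamine, penicillin/streptomycin, amphotericin B at 37 °C, 5% CO2. Samples dissolved in DMSO, diluted thousandfold in assay. Cells seeded in serum-free medium, treated with serial concentrations 48 h; MTT 4 h, formazan dissolved in acidified isopropanol, A570. Triplicates averaged; viability relative to untreated/vehicle control.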

NCI-H23 = experiment: Growth inhibition of human NCI-H23 cells assessed as cell growth at 10 uM after 48 hrs by sulforhodamine B assay; assay type: functional; conditions: NCI-H23, 48 h, read-out: Activity; outline: as §1
RPMI-8226 = experiment: Growth inhibition of human RPMI8226 cells assessed as cell growth at 10 uM after 48 hrs by sulforhodamine B assay; assay type: functional; conditions: RPMI-8226, 48 h, read-out: Activity; outline: as §1
SF-539 = experiment: Growth inhibition of human SF539 cells assessed as cell growth at 10 uM after 48 hrs by sulforhodamine B assay; assay type: functional; conditions: SF-539, 48 h, read-out: Activity; outline: as §1
SW-620 = experiment: Growth inhibition of human SW620 cells assessed as cell growth at 10 uM after 48 hrs by sulforhodamine B assay; assay type: functional; conditions: SW-620, 48 h, read-out: Activity; outline: as §2
HOP-92 = experiment: Growth inhibition of human HOP92 cells assessed as cell growth at 10 uM after 48 hrs by sulforhodamine B assay; assay type: functional; conditions: HOP-92, 48 h, read-out: Activity; outline: as §1
NCI/ADR-RES = experiment: Growth inhibition of human NCI-ADR-RES cells assessed as cell growth at 10 uM after 48 hrs by sulforhodamine B assay; assay type: functional; conditions: read-out: Activity; outline: as §1
UO-31 = experiment: Growth inhibition of human UO31 cells assessed as cell growth at 10 uM after 48 hrs by sulforhodamine B assay; assay type: functional; conditions: UO-31, 48 h, read-out: Activity; outline: as §2
NCI-H322M = experiment: Growth inhibition of human NCI-H322M cells assessed as cell growth at 10 uM after 48 hrs by sulforhodamine B assay; assay type: functional; conditions: read-out: Activity; outline: as §1
HCT-116 = experiment: Growth inhibition of human HCT116 cells assessed as cell growth at 10 uM after 48 hrs by sulforhodamine B assay; assay type: functional; conditions: HCT-116, 48 h, read-out: Activity; outline: as §1
M14 = experiment: Growth inhibition of human M14 cells assessed as cell growth at 10 uM after 48 hrs by sulforhodamine B assay; assay type: functional; conditions: M14, 48 h, read-out: Activity; outline: as §1
A498 = experiment: Growth inhibition of human A498 cells assessed as cell growth at 10 uM after 48 hrs by sulforhodamine B assay; assay type: functional; conditions: A498, 48 h, read-out: Activity; outline: as §1
SNB-19 = experiment: Growth inhibition of human SNB19 cells assessed as cell growth at 10 uM after 48 hrs by sulforhodamine B assay; assay type: functional; conditions: SNB-19, 48 h, read-out: Activity; outline: as §2
OVCAR-4 = experiment: Growth inhibition of human OVCAR4 cells assessed as cell growth at 10 uM after 48 hrs by sulforhodamine B assay; assay type: functional; conditions: OVCAR-4, 48 h, read-out: Activity; outline: as §1
HepG2 = experiment: Cytotoxicity in human HepG2 cells assessed as reduction in cell viability incubated for 48 hrs by MTT assay; assay type: functional, cell-based; conditions: HepG2, 48 h; outline: as §3
SNB-75 = experiment: Growth inhibition of human SNB75 cells assessed as cell growth at 10 uM after 48 hrs by sulforhodamine B assay; assay type: functional; conditions: SNB-75, 48 h, read-out: Activity; outline: as §2
HT-29 = experiment: Growth inhibition of human HT-29 cells assessed as cell growth at 10 uM after 48 hrs by sulforhodamine B assay; assay type: functional; conditions: HT-29, 48 h, read-out: Activity; outline: as §1
ACHN = experiment: Growth inhibition of human ACHN cells assessed as cell growth at 10 uM after 48 hrs by sulforhodamine B assay; assay type: functional; conditions: read-out: Activity; outline: as §1
NCI-H460 = experiment: Growth inhibition of human NCI-H460 cells assessed as cell growth at 10 uM after 48 hrs by sulforhodamine B assay; assay type: functional; conditions: NCI-H460, 48 h, read-out: Activity; outline: as §1
SF-268 = experiment: Growth inhibition of human SF268 cells assessed as cell growth at 10 uM after 48 hrs by sulforhodamine B assay; assay type: functional; conditions: SF-268, 48 h, read-out: Activity; outline: as §1
PC-3 = experiment: Growth inhibition of human PC3 cells assessed as cell growth at 10 uM after 48 hrs by sulforhodamine B assay; assay type: functional; conditions: PC-3, 48 h, read-out: Activity; outline: as §1
BT-549 = experiment: Growth inhibition of human BT549 cells assessed as cell growth at 10 uM after 48 hrs by sulforhodamine B assay; assay type: functional; conditions: BT-549, 48 h, read-out: Activity; outline: as §1
SK-MEL-2 = experiment: Growth inhibition of human SK-MEL-2 cells assessed as cell growth at 10 uM after 48 hrs by sulforhodamine B assay; assay type: functional; conditions: SK-MEL-2, 48 h, read-out: Activity; outline: as §1
LOX IMVI = experiment: Growth inhibition of human LOXIMVI cells assessed as cell growth at 10 uM after 48 hrs by sulforhodamine B assay; assay type: functional; conditions: read-out: Activity; outline: as §1

Compound | growth at 10 µM (OVCAR-3) | growth at 10 µM (RXF 393) | growth at 10 µM (DU-145) | growth at 10 µM (Malme-3M) | growth at 10 µM (T47D) | growth at 10 µM (TK-10) | growth at 10 µM (A549) | growth at 10 µM (MCF7) | IC50 (HL-60) | growth at 10 µM (NCI-H23) | growth at 10 µM (RPMI-8226) | growth at 10 µM (SF-539) | growth at 10 µM (SW-620) | growth at 10 µM (HOP-92) | growth at 10 µM (NCI/ADR-RES) | growth at 10 µM (UO-31) | growth at 10 µM (NCI-H322M) | growth at 10 µM (HCT-116) | growth at 10 µM (M14) | growth at 10 µM (A498) | other results
CCOc1ccc(-n2nc(C(=O)Nc3cc(OC)c(OC)c(OC)c3)nc2-c2cc(OC)c(OC)c(OC)c2)cc1 | 86.9% | 83.8% | 99.1% | 85.2% | 51.4% | 104% | 86.9% | 83.2% | > 100 µM | 85% | 55.7% | 87.8% | 95.5% | 69.9% | 85.8% | 52.6% | 89.2% | 75.8% | 91.5% | 67.3% | growth at 10 µM (CCRF-CEM): 66.5%; growth at 10 µM (SNB-19): 82.1%; growth at 10 µM (OVCAR-4): 68.1%; IC50 (HepG2): 37.8 µM; growth at 10 µM (SNB-75): 65.6%; growth at 10 µM (HT-29): 84.6%; growth at 10 µM (ACHN): 85.7%; growth at 10 µM (NCI-H460): 92.1%; growth at 10 µM (SF-268): 92.1%; growth at 10 µM (PC-3): 70.2%; growth at 10 µM (BT-549): 91.5%; growth at 10 µM (SK-MEL-2): 85.6%; growth at 10 µM (LOX IMVI): 89%
CCOc1ccc(-n2nc(C(=O)Nc3ccc(F)c(F)c3F)nc2-c2cc(OC)c(OC)c(OC)c2)cc1 | 91.6% | 89.9% | 105% | 86.9% | 65.7% | 101% | 85.7% | 79.5% | 10.9 µM | 97.5% | 87.2% | 87.9% | 103% | 84.9% | 88.6% | 51.5% | 69.5% | 73.4% | 93.9% | 88.7% | growth at 10 µM (SNB-19): 88.3%; growth at 10 µM (OVCAR-4): 78.8%; IC50 (HepG2): 10.8 µM; growth at 10 µM (SNB-75): 68.3%; growth at 10 µM (HT-29): 87.8%; growth at 10 µM (ACHN): 85.2%; growth at 10 µM (NCI-H460): 104%; growth at 10 µM (SF-268): 82.3%; growth at 10 µM (PC-3): 71.6%; growth at 10 µM (BT-549): 78.9%; growth at 10 µM (SK-MEL-2): 84.1%; growth at 10 µM (LOX IMVI): 94%
COc1cccc(-n2nc(C(=O)Nc3ccccc3)nc2-c2cc(OC)c(OC)c(OC)c2)c1 | 99.9% | 97.9% | 104% | 95.9% | 62.2% | 53.2% | 92.4% | 91.6% | > 100 µM | 111% | 108% | 93.6% | 100% | 97.9% | 93.1% | 61.6% | 81.1% | 91.3% | 102% | 100% | growth at 10 µM (CCRF-CEM): 105%; growth at 10 µM (SNB-19): 102%; growth at 10 µM (OVCAR-4): 81.8%; IC50 (HepG2): 6.53 µM; growth at 10 µM (SNB-75): 55.5%; growth at 10 µM (HT-29): 79.9%; growth at 10 µM (ACHN): 93.8%; growth at 10 µM (NCI-H460): 107%; growth at 10 µM (SF-268): 88.6%; growth at 10 µM (PC-3): 90%; growth at 10 µM (BT-549): 87.4%; growth at 10 µM (SK-MEL-2): 98%; growth at 10 µM (LOX IMVI): 102%
